Results taken from ChEMBL document CHEMBL1153527, “Discovery of a novel series of quinolone and naphthyridine derivatives as potential topoisomerase I inhibitors by scaffold modification” (J Med Chem, 2009).
The source made the active and inactive calls. No cut-off for these calls is given here.

How the values were obtained:
HepG2 = assay: Cytotoxicity against human HepG2 cells expressing wild type p53 after 48 hrs by SRB assay; type: functional, cell-based; settings: HepG2, 48 h
Method in brief: (§1)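 Cell lines came from CCRC, Taiwan. Cells were seeded at about 5 × 10^3 per well and left overnight. They were then given serum-free medium containing 0-10 μM compound (0.08-10 μM serial dilutions) for 48 h at 37 °C. Cells were fixed with TCA (10% final), stained with SRB (0.4% final), and the dye was dissolved in 10 mM Tris with A515 read. IC50 was taken from a fitted log concentration-response curve.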

AGS = assay: Cytotoxicity against human AGS cells expressing wild type p53 after 48 hrs by SRB assay; type: functional, cell-based; method in brief: as §1
HT-29 [1] = assay: Cell cycle distribution in human HT-29 cells assessed as accumulation at sub-G1 phase at 0.1 uM after 48 hrs by flow cytometry; type: functional, cell-based
Method in brief: (§2)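 HT-29 cells were exposed to vehicle or compound for 6, 12, 24 or 48 h. Attached and floating cells were collected by trypsin-EDTA, fixed in 70% ethanol, and treated with 0.1% Triton X-100 for 30 min. They were stained with 50 μg/mL PI plus 50 μg/mL RNase A for 30 min in the dark at room temperature. 10000 cells were read by FL2 at 488 nm excitation. S-phase and sub-G1 (apoptotic) fractions are expressed as % of total cells.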

MCF7 = assay: Cytotoxicity against estrogen receptor-positive human MCF7 cells expressing wild type p53 after 48 hrs by SRB assay; type: functional, cell-based; settings: MCF7, 48 h; method in brief: as §1
A549 = assay: Cytotoxicity against human A549 cells expressing wild type p53 after 48 hrs by SRB assay; type: functional, cell-based; settings: A549, 48 h; method in brief: as §1
[2] = Cytotoxicity against estrogen receptor-negative human […] cells expressing p53 mutant after 48 hrs by SRB assay; type: functional, cell-based; method in brief: as §1
PC-3 = assay: Cytotoxicity against p53-deficient human PC3 cells after 48 hrs by SRB assay; type: functional, cell-based; settings: PC-3, 48 h; method in brief: as §1
HT-29 [3] = assay: Cell cycle distribution in human HT-29 cells assessed as accumulation at S phase at 0.1 uM after 12 hrs by flow cytometry; type: functional, cell-based; method in brief: as §2
[4] = Cytotoxicity against p53-deficient human Hep3B cells after 48 hrs by SRB assay; type: functional, cell-based, Hep 3B2; method in brief: as §1
U-937 = assay: Cytotoxicity against human U937 cells expressing p53 mutant after 48 hrs by SRB assay; type: functional, cell-based; settings: U-937, 48 h
HT-29 [5] = assay: Cytotoxicity against human HT-29 cells expressing p53 mutant after 48 hrs by SRB assay; type: functional, cell-based; settings: HT-29, 48 h; method in brief: as §1
K562 = assay: Cytotoxicity against p53-deficient human K562 cells after 48 hrs by SRB assay; type: functional, cell-based; settings: K562, 48 h
HT-29 [6] = assay: Antitumor activity against human HT-29 cells xenografted in athymic BALB/c nude mouse at 5 mg/kg, ip for 2 days measured after 30 days relative to placebo control; type: functional; settings: route intraperitoneal
Method in brief: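 Female athymic BALB/c nude mice (35-40 days old, 18-22 g). HT-29 tumours first grown from 1 × 10^7 cells injected s.c. in the axillary fossa, then excised and transplanted. Treatment started at 100-300 mm3. Groups of n=6 were dosed i.p. daily in 400 μL: saline for 10 days, 5 mg/kg for 2 days, or 75/150 mg/kg for 10 days. Caliper volume was V=1/2·a·b². Values are relative to start volume, compared with placebo by Student's t test, and mice were killed on day 30.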

THP-1 = assay: Cytotoxicity against human THP1 cells expressing p53 mutant after 48 hrs by SRB assay; type: functional, cell-based; settings: THP-1, 48 h
HT-29 [7] = assay: Induction of apoptosis in human HT-29 cells assessed as increase in accumulation at sub-G1 phase at 0.1 uM after 48 hrs by flow cytometry; type: functional; method in brief: as §2
HeLa = assay: Cytotoxicity against p53-deficient human HeLa cells after 48 hrs by SRB assay; type: functional, cell-based; method in brief: as §1
HT-29 [8] = assay: Cell cycle distribution in human HT-29 cells assessed as accumulation at S phase at 0.1 uM after 48 hrs by flow cytometry; type: functional, cell-based; method in brief: as §2
HT-29 [9] = assay: Cell cycle distribution in human HT-29 cells assessed as accumulation at S phase at 0.1 uM after 24 hrs by flow cytometry; type: functional, cell-based; method in brief: as §2
HT-29 [10] = assay: Cell cycle distribution in human HT-29 cells assessed as accumulation at S phase at 0.1 uM after 6 hrs by flow cytometry; type: functional, cell-based; method in brief: as §2
[11] = molecular target: T1, DNA topoisomerase 1 (Homo sapiens) (UniProt P11387); assay: Induction of human topoisomerase 1-mediated chromosomal DNA strand breaks in HT-29 cells at 10 uM after 1 hr by comet assay; type: cell-based
T1 sequence (whole entry): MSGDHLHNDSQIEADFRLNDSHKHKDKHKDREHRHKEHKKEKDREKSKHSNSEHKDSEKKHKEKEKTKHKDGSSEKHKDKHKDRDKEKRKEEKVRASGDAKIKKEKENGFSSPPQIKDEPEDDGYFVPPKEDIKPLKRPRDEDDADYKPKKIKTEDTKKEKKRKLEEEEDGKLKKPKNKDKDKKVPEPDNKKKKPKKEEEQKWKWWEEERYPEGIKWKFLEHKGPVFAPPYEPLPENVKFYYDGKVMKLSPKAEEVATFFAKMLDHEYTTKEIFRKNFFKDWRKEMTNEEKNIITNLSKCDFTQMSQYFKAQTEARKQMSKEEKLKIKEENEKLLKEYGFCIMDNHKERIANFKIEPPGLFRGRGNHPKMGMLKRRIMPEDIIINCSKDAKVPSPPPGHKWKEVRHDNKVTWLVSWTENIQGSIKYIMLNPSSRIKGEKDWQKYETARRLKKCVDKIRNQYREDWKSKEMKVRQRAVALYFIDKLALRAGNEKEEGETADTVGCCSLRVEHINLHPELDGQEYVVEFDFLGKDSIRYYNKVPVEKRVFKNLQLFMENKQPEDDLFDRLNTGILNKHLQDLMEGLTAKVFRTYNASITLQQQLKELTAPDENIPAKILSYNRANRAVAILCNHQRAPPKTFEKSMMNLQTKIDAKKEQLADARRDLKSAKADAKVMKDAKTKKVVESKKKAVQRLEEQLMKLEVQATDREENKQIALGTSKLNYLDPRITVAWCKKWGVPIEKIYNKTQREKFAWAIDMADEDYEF
Method in brief: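 HT-29 cells were seeded at 1 × 10^4 per well and attached overnight, then treated for 1 h. Untreated cells served as negative control. Cells in low-melting agarose on precoated slides were lysed at pH 10.5 for 30 min at 4 °C and unwound in 300 mM NaOH/1 mM EDTA (pH >13) for 30 min at 4 °C. Electrophoresis ran 10 min at 16 V, with SYBR Gold staining. Read-out was mean % tail DNA from ≥50 nuclei, duplicates in three independent experiments.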

KB = assay: Cytotoxicity against human KB cells after 48 hrs by MTT assay; type: functional, cell-based
[12] = molecular target: T1, DNA topoisomerase 1 (Homo sapiens); assay: Inhibition of DNA topoisomerase 1-mediated supercoiled Escherichia coli pBR322 DNA relaxation upto 25 uM after 30 mins
Bel-7402 = assay: Cytotoxicity against human Bel7402 cells after 48 hrs by MTT assay; type: functional, cell-based; settings: Bel-7402, 48 h
[13] = Solubility in assay condition at 50 uM; type: physicochemical
A2780 = assay: Cytotoxicity against human A2780 cells after 48 hrs by MTT assay; type: functional, cell-based; settings: A2780, 48 h

Row | Compound | GI50 (HepG2) [µM] | IC50 (HepG2) [µM] | GI50 (AGS) [µM] | IC50 (AGS) [µM] | GI50 (MCF7) [µM] | IC50 (MCF7) [µM] | GI50 (A549) [µM] | IC50 (A549) [µM] | GI50 [2] [µM] | IC50 [2] [µM] | GI50 (PC-3) [µM] | IC50 (PC-3) [µM] | GI50 [4] [µM] | IC50 [4] [µM] | IC50 (U-937) [µM] | GI50 (HT-29 [5]) [µM] | IC50 (HT-29 [5]) [µM] | IC50 (K562) [µM] | IC50 (THP-1) [µM] | GI50 (HeLa) [µM] | other results
1 | CC[C@@]1(O)C(=O)OCc2c1cc1n(c2=O)Cc2cc3c(CN(C)C)c(O)ccc3nc2-1 [TOPOTECAN] | 1.2 | 1.6 | 0.1 | 0.3 | 0.8 | 2 | 0.9 | 1.9 | 0.9 | 2 | 1.3 | 2 | 0.4 | 1.4 | 1.1 | 0.08 | 0.4 | 1.7 | 1.5 | 0.08 | Activity (HT-29 [1]): Active; Activity (HT-29 [3]): Active; Activity (HT-29 [6]): 76%; Activity (HT-29 [7]): 40.5%; IC50 (HeLa): 1.6 µM; Activity (HT-29 [8]): Active; Activity (HT-29 [9]): Active; Activity (HT-29 [10]): Active
2 | CC[C@@]1(O)C(=O)OCc2c1cc1n(c2=O)Cc2cc3ccccc3nc2-1 [CAMPTOTHECIN] | 0.1 | 0.2 | 0.01 | 0.02 | 0.01 | 1.1 | 0.01 | 0.04 | 0.08 | 1.7 | 0.7 | 1.4 | 0.01 | 0.06 | 0.3 | 0.03 | 0.4 | 1.4 | 0.6 | 0.04 | Activity (HT-29 [1]): Active; Activity [11]: 84%; Activity (HT-29 [3]): Active; Activity (HT-29 [7]): 44.8%; IC50 (HeLa): 0.2 µM; Activity (HT-29 [8]): Active; Activity (HT-29 [9]): Active; Activity (HT-29 [10]): Active
3 | C[C@H]1COc2c(N3CCN(C)CC3)c(F)cc3c(=O)c(-c4nc5ccc([N+](=O)[O-])cc5s4)cn1c23 | 7.6 | > 10 | 7 | 8.8 | > 10 | > 10 | 3.9 | > 10 | > 10 | > 10 | 1.8 | 9.9 | > 10 | > 10 | > 10 | 5 | 10 | > 10 | > 10 | > 10 | IC50 (KB): 0.6 µM; inhibition [12]: inactive; IC50 (Bel-7402): 2 µM; solubility [13]: Insoluble; IC50 (A2780): 1.2 µM; IC50 (HeLa): > 10 µM
4 | CCn1cc(-c2nc3ccc([N+](=O)[O-])cc3s2)c(=O)c2cc(F)c(N3CCNC(C)C3)c(F)c21 (stereo not given) | 0.9 | 3.6 | 3.3 | 5.4 | > 10 | > 10 | 1.5 | 7 | 2.3 | 7.4 | 2.7 | 10 | 0.6 | 1.4 | > 10 | 1 | 5 | > 10 | > 10 | 1.7 | IC50 (KB): 4.7 µM; IC50 (Bel-7402): 4.1 µM; IC50 (A2780): 3.3 µM; IC50 (HeLa): 9.9 µM
5 | CCn1cc(-c2nc3ccc(N)cc3[nH]2)c(=O)c2cc(F)c(N3CCN(C)CC3)cc21 | > 10 | > 10 | 10 | > 10 | > 10 | > 10 | 1 | > 10 | > 10 | > 10 | > 10 | > 10 | > 10 | > 10 | > 10 | > 10 | > 10 | > 10 | > 10 | > 10 | IC50 (KB): > 50 µM; IC50 (Bel-7402): > 50 µM; IC50 (A2780): > 50 µM; IC50 (HeLa): > 10 µM
